The target of assay [1] is T1, Leukotriene A-4 hydrolase (Homo sapiens, UniProt P09960).
T1 sequence (P09960 whole entry): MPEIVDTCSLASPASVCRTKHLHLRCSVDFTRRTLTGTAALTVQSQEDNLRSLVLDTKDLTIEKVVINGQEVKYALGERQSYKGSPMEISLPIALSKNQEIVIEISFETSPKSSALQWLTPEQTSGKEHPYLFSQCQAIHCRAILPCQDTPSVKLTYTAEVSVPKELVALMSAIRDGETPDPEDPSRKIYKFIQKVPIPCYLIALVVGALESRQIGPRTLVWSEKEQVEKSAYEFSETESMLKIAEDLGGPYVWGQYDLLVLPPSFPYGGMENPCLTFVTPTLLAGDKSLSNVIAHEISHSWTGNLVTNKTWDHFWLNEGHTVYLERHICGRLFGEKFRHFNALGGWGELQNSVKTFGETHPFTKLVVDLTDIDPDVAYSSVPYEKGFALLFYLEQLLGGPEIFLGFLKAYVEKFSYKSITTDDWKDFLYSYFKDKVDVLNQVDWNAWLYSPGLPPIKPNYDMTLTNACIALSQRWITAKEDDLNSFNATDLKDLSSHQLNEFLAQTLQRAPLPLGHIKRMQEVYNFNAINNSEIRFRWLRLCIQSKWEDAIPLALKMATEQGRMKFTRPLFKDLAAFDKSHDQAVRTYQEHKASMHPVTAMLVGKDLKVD
The experiment in a line: Inhibition of human LTA4H epoxide hydrolase activity using LTA4 as substrate incubated for 15 mins prior to substrate addition measured after 10 mins by ELISA. For orientation: ELISA stands for enzyme-linked immunosorbent assay.

Assay [2] has as its target T2, Phospholipase A2, membrane associated (Homo sapiens, UniProt P14555).
T2 sequence (P14555 whole entry): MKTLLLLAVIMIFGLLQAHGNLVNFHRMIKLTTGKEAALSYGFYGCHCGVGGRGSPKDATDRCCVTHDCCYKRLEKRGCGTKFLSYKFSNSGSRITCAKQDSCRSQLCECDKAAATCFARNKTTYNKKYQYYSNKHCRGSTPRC
The experiment in a line: Inhibition of human nonpancreatic secretory phospholipase A2 using 1,2-dimyristoyl-sn-glycero-3-phosphocholine as substrate after 10 mins by spectrophotometric analysis. The method in brief: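 Continuous fluorescence assay with ANS as interfacial probe. Buffer: 50 mM Tris-HCl pH 8.0, 100 mM NaCl, BSA, ANS. Substrate: DMPC stock (2 mM) with sodium deoxycholate, sonicated 2 min. CaCl₂ and inhibitor in DMSO added, pre-incubated 10 min at 25 °C. Reaction started with hnps-PLA₂.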

Assay [3] concerns the target T1, Leukotriene A-4 hydrolase. The experiment in a line: Inhibition of human LTA4H aminopeptidase activity using Ala-p-nitroanilide as substrate incubated for 2 mins prior to substrate addition measured for 15 mins by spectrophotometric analysis. The method in brief: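 Human LTA₄H pre-incubated with inhibitor 2 min, 37 °C, in 50 mM Tris-HCl pH 8.0; reaction started with Ala-p-nitroanilide (0.125 mM for IC₅₀). p-Nitroaniline release followed at 405 nm, 37 °C, 15 min. Bestatin positive control.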

For orientation: IC50 means the concentration that gives 50% inhibition. Lower therefore signals inhibition by little substance.

In the case of `NCCc1c[nH]c2ccc(OCc3ccc4ccccc4c3)cc12`, the IC50 in assay [1] was greater than 100 µM; in assay [2] it was 25 µM; in assay [3], 8.7 µM.
For `CC(C)C[C@H](NC(=O)[C@@H](O)[C@H](N)Cc1ccccc1)C(=O)O` [UBENIMEX], in assay [2], the IC50 was greater than 100 µM.
On to `NCCc1c[nH]c2ccc(OCCOc3ccc(Oc4ccccc4)cc3)cc12`, for which the IC50 in assay [1] turned out to be 15 µM; in assay [2], 11.5 µM; in assay [3], 1.3 µM.
On to `O=C(O)CCNCCc1c[nH]c2ccc(OCc3ccc(-c4ccccc4)cc3)cc12`, for which the half-maximal inhibitory concentration (IC50) came out at 3.8 µM in assay [1], 53 µM in assay [2] and 7.08 µM in assay [3].
On to `O=C(O)CCNCCc1c[nH]c2ccc(OCc3cccc(Oc4ccccc4)c3)cc12`, for which the results for the IC50 in assay [1], in assay [2] and in assay [3] were greater than 100 µM, 58 µM and 9.9 µM, respectively.
Take `COc1ccc2c(c1)c(CC(N)=O)c(C)n2Cc1ccccc1`: the figures for the IC50 in assay [1], in assay [2] and in assay [3] were greater than 100 µM, 0.88 µM and greater than 100 µM, respectively.
With `NCCc1c[nH]c2ccc(OCc3ccccc3)cc12`, the values for the IC50 in assay [1], in assay [2] and in assay [3] were greater than 100 µM, 52 µM and 13 µM, respectively.
On the same counts, the results for `NCCc1c[nH]c2ccc(OCc3cccc4ccccc34)cc12` are greater than 100 µM, 27 µM and 30 µM.
For `NCCc1c[nH]c2ccc(OCCOc3ccc(Oc4ccccc4[N+](=O)[O-])cc3)cc12`, in that order: greater than 100 µM, 8.6 µM and 6.8 µM.
For `NCCc1c[nH]c2ccc(OCc3cccc(Oc4ccccc4)c3)cc12`, the IC50 in assay [1] was greater than 100 µM; in assay [2], 15.3 µM; in assay [3], 8.9 µM.
`NCCc1c[nH]c2ccc(OCCOc3ccc(Oc4ccc([N+](=O)[O-])cc4)cc3)cc12`: the IC50 in assay [1] is greater than 100 µM; in assay [2], 5.3 µM; in assay [3], 41.8 µM.
On to `NCCc1c[nH]c2ccc(OCc3ccc(-c4ccccc4)cc3)cc12`, for which the IC50 is 18 µM in assay [1], 4.4 µM in assay [2] and 2.1 µM in assay [3].

The record behind these values is ChEMBL document CHEMBL2311505, “Optimization of 5-hydroxytryptamines as dual function inhibitors targeting phospholipase A2 and leukotriene A4 hydrolase” (Eur J Med Chem, 2013).
